# Measurements: PubChem BioAssay AID2178 (The Scripps Research Institute Molecular Screening Center, 2009)
# The campaign covered roughly 2,400 compounds. Fewer than 10 were called active.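 How the source made its calls: active means average inhibition across replicates above the hit cutoff set in the earlier primary screen; inactive means the rest.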 These entries were drawn from the full list.
# Target: Procathepsin L (Homo sapiens) (UniProt P07711)
# Assay: cathepsin L1 inhibitors, retest, confirmation, counter-screen for PFM18AAP inhibitor project, biochemical, QFRET, triplicate (AID 2178);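 further: 0% = median of test compound wells and 100% = Z-Phe-Ala-diazomethylketone 1 µM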
# Conditions: purified cathepsin L1, Z-Leu-Arg-MCA fluorescence; at 5.96 µM; active compounds read high
# In short: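 System – recombinant cathepsin L1, purified · Dosing – single nominal compound dose of 5.96 µM, 0.59% DMSO · Incubation – 30 min compound preincubation, then 90 min with substrate, 25 °C · Technique – fluorescence of released MCA at 0 and 90 min · Evaluation – percent inhibition from fluorescence change · Control set – full inhibition control, Z-Phe-Ala-diazomethylketone · Replicates – triplicate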
# Sequence of Procathepsin L (Homo sapiens) (P07711 whole entry, looked up): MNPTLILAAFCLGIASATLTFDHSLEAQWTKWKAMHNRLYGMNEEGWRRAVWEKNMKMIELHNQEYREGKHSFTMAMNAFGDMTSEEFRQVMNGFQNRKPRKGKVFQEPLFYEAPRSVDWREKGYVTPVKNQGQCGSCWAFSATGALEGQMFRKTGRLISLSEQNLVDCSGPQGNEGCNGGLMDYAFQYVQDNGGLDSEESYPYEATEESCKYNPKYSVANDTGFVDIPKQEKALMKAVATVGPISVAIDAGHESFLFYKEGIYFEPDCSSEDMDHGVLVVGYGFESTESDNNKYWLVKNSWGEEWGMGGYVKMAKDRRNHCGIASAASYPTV
row,Structure (SMILES),inhibition
1,CCN(CC)c1ccc(NC(=O)CCc2nnc3ccc(N4CCCCC4)nn23)c(C)c1,1.25% (inactive)
2,c1ccc2sc(NN=C3CCCC3)nc2c1,0.11% (inactive)
3,Cc1ccc(S(=O)(=O)N/N=C\c2cc3c(cc2[N+](=O)[O-])OCO3)cc1,-3.66% (inactive)
4,Cc1csc(NC(=O)NC2(C(F)(F)F)Oc3ccccc3O2)n1,-4.56% (inactive)
5,Cn1c(SCC(=O)N/N=C/c2ccc(O)c(O)c2)nc2ccccc21,-2.42% (inactive)
6,O=C(O)CCn1c(O)c(C=C2N=c3ccccc3=N2)sc1=S,2.67% (inactive)
7,NC(=O)c1c(NC(=O)CSc2nnc(-c3ccco3)n2N)sc2c1CCCC2,-6.97% (inactive)
8,O=C(Nn1cnnc1)c1cc(Cl)ccc1Cl,-2.58% (inactive)
9,CC(C)C1N=C2c3ccccc3N=C(SCC(=O)c3ccc(O)c(O)c3)N2C1=O (stereo not drawn),6.47% (inactive)
10,COc1ccc(OCc2nnc3n2N=C(c2ccccc2)C(CC(=O)O)S3)cc1 (stereo not drawn),0.71% (inactive)
11,Cc1ccc(C)c(NC(=O)NNC(=O)c2ccc3ccccc3c2O)c1,-3.43% (inactive)
12,CNC(=S)NNC(=O)c1ccc(N(C)C)cc1,3.16% (inactive)
13,CCN(CC)c1ccc(/C=N/Nc2nc(C)cc(C)n2)c(O)c1,4.21% (inactive)
14,COc1ccc(OCc2n[nH]c(=S)n2N)cc1,-6.49% (inactive)
15,Cc1cc(C)nc(Nc2ncn[nH]2)n1,-0.26% (inactive)
16,O=C(Oc1ccc(Br)cc1C(=S)N1CCOCC1)c1cccc([N+](=O)[O-])c1,-0.38% (inactive)
17,Cc1ccc(-c2ccc(/C=C(\C#N)C(N)=S)o2)c([N+](=O)[O-])c1,-0.99% (inactive)
18,O=C(CN1CCN(c2ccc(O)cc2)CC1)Nc1ccc(-c2ccccc2)cc1,-1.37% (inactive)
19,Oc1ccc(/C=N/Nc2ccc(C(F)(F)F)cn2)cc1O,-2.87% (inactive)
20,CCCc1nc2ccccc2c(=O)n1/N=C/c1ccc(O)c(O)c1,-0.21% (inactive)
21,Cc1cc(C)nc(NNC2=CC(=O)CC(C)(C)C2)n1,-3.35% (inactive)
22,CCN(CC)c1ccc2oc(=O)c(C)nc2c1,-1.42% (inactive)
23,COc1c(O)ccc2c1CN1CCc3cc4c(cc3C1C2)OCO4 (stereo not drawn),-3.11% (inactive)

row,Structure (SMILES),inhibition
1,CC(C)(C)c1nnc(N/N=C/c2ccc(O)cc2)n(N)c1=O,-5.72% (inactive)
2,Oc1ccc(/C=N/NC2=NCCCCC2)c(O)c1,1.65% (inactive)
3,CC(C)(C)C(=O)OCc1nc(-c2ccc(O)c(O)c2)cs1,-4.53% (inactive)
4,NC(=S)N/N=C/c1coc2cc(Cl)ccc2c1=O,1.96% (inactive)
5,CCn1ccnc1CNC(=O)CC1C(=O)NCCN1Cc1ccc(F)cc1Cl (stereo not drawn),-3.42% (inactive)
6,COc1cc(/C=N/NC(=S)Nc2cccnc2)cc(OC)c1O,-3.45% (inactive)
7,Cn1c(=O)[nH]c(=O)c2c1[nH]c(=S)n2Cc1ccccc1,-1.96% (inactive)
8,CC1CCN(C(=O)c2ccc3c(c2)NC(=O)CN3)CC1,-3.71% (inactive)
9,O=C(O)c1cccc(NC(=S)N/N=C/c2c[nH]c3ccccc23)c1,-2.87% (inactive)
10,O=C(Nc1cccc([N+](=O)[O-])c1)Nn1cnnc1,-5.02% (inactive)
11,COc1cc(/C=N\Nc2ccc([N+](=O)[O-])cn2)ccc1OCC(=O)O,6.51% (inactive)
12,CC(C)c1ccc(NC(=S)NNc2ccc(Cl)c(C(=O)O)c2)cc1,-5.45% (inactive)
13,Cc1nc2ccc(S(=O)(=O)NCC(=O)O)cc2s1,-0.46% (inactive)
14,O=C(CSc1ncn[nH]1)Nc1ccnc2ccccc12,-0.72% (inactive)
15,CCOc1cccc(/C=N/NC(=S)NCCN2CCOCC2)c1O,3.05% (inactive)
16,CCOc1ccc(C2C3=C(CCCC3=O)N(CC(=O)O)C3=C2C(=O)CCC3)cc1,0.31% (inactive)
17,COc1cc(/C=C2/C(=O)NN(c3cccc(Cl)c3)C2=O)cc(Br)c1O,-3.26% (inactive)
18,O=C(CO/N=C/c1ccccc1O)NNC(=O)c1ccccc1Cl,-40.2% (inactive)
19,COc1ccc2c(c1)C(C)=CC(C)(C)N2C(=O)Nc1ccccc1,0.44% (inactive)
20,Oc1ccc(N2CCN(C(=S)NCc3ccccc3)CC2)cc1,0.35% (inactive)
21,Cc1ccc2nc(-c3cccc(Br)c3)cc(C(=O)Nn3cnnc3)c2c1,-9.17% (inactive)
22,CN(C)c1ccc(C(CC(=O)O)C(=O)O)cc1 (stereo not drawn),-7.14% (inactive)
23,CC(OC(=O)c1ccc2noc(-c3ccccc3)c2c1)C(N)=O (stereo not drawn),2.03% (inactive)

row,Structure (SMILES),inhibition
1,NC(=O)C1CCN(C(=O)/C(=C/c2ccco2)NC(=O)c2ccccc2)CC1,-6.56% (inactive)
2,Cc1cccc(NC(=O)c2sc3nc(N4CCOCC4)c4c(c3c2N)CCCC4)c1,-1.63% (inactive)
3,CSc1n[nH]c(=S)n1N,-0.69% (inactive)
4,CC(C)(C)NC(=O)C(c1ccncc1)N(C(=O)CNC(=O)c1ccco1)c1ccc2c(c1)OCO2 (stereo not drawn),-6.31% (inactive)
5,Cc1nc2nc[nH]n2c(=O)c1C/C=C/c1ccccc1,-4.98% (inactive)
6,COc1ccc(N/C=C(\C2OC(=O)c3ccccc32)[N+](=O)[O-])cc1 (stereo not drawn),-5.34% (inactive)
7,c1ccc2c(c1)OCC(c1nn3cnnc3s1)O2 (stereo not drawn),2.86% (inactive)
8,COc1cc(/C=N/Nc2nn3cnnc3c3ccccc23)cc(OC)c1OC,3.85% (inactive)
9,ClC1(Cl)CC1CSc1ncn[nH]1 (stereo not drawn),-4.69% (inactive)
10,S=c1[nH]nc2c3c4c(sc3ncn12)CCCC4,-1.23% (inactive)
11,Cc1ccc(-c2noc(CC(c3ccccc3)c3ccccc3)n2)cc1,2.35% (inactive)
12,CC(/C=C/C1(O)C(C)CC(=O)CC1(C)C)OC1OC(CO)C(O)C(O)C1O (stereo not drawn),-6.26% (inactive)
13,Cc1cc2c(C)nc(N/N=C/c3ccccc3)nc2o1,3.67% (inactive)
14,O=C1CCCCN1CCCC(=O)N1CCCC(Nc2ccc(F)cc2)C1 (stereo not drawn),-1.53% (inactive)
15,O=c1nc(N/N=C/c2ccco2)cn[nH]1,8.33% (inactive)
16,O=C(COc1ccc([N+](=O)[O-])cc1Cl)Nn1cnnc1,-1.51% (inactive)
17,O=C(Nc1ccccc1Cl)Nn1cnnc1,-5.2% (inactive)
18,COc1ccc(OC)c(Nc2nc(-c3ccc(O)c(O)c3)cs2)c1,4.97% (inactive)
19,Cc1cc2nc3c(=O)n(Cc4ccccc4)c(=O)[nH]c3nc2cc1N,2.68% (inactive)
20,Cc1cc(-c2ccc(/C=N/n3cnnc3)o2)c([N+](=O)[O-])cc1C,1.38% (inactive)
21,O=C(CC(n1cncn1)C(Cl)(Cl)Cl)c1ccc([N+](=O)[O-])cc1 (stereo not drawn),1.47% (inactive)
22,Cc1ccc(Cl)cc1-c1ccc(/C=N/n2cnnc2)o1,3.57% (inactive)
23,COc1cc(S(=O)(=O)Nc2ncn[nH]2)ccc1Cl,0.28% (inactive)

row,Structure (SMILES),inhibition
1,O=[N+]([O-])c1ccc(N2CCN(c3ccc(O)cc3)CC2)c(Cl)c1,0.99% (inactive)
2,COc1cccc2cc(-c3cc(=O)oc4cc(C)c(O)cc34)oc12,-0.83% (inactive)
3,CC(=O)N(c1ccc2oc(=O)sc2c1)S(=O)(=O)c1ccc(C)cc1,-0.05% (inactive)
4,O=S(=O)(c1ccc(NC(=S)NN=C(C2CC2)C2CC2)cc1)N1CCOCC1,0.19% (inactive)
5,COc1cc(NC(=S)N2CCCC(C)C2)c(OC)cc1Cl (stereo not drawn),-10.4% (inactive)
6,Cc1ccsc1/C=N/Nc1ccc(Cl)nn1,0.84% (inactive)
7,COc1ccccc1-c1nnc(SCC(=O)Nc2cc(C)on2)o1,8.93% (inactive)
8,O=C(N/N=C/c1ccc(O)c(O)c1)C1c2ccccc2Oc2ccccc21,-5.02% (inactive)
9,O=C(CN1CCN(S(=O)(=O)c2cc(Cl)ccc2Cl)CC1)c1ccc(O)c(O)c1,-1.56% (inactive)
10,O=C(Cn1c[n+](CC(=O)c2ccc([N+](=O)[O-])cc2)cn1)c1ccc([N+](=O)[O-])cc1,13.7% (inactive)
11,Cc1ccc(NC(=O)c2c(NC(=O)CCC(=O)O)sc3c2CCCCC3)cc1,5.04% (inactive)
12,CC/C(C)=N/Nc1nc2sc3c(c2c(=O)[nH]1)CC(C)(C)OC3,2.48% (inactive)
13,Cn1sc(=O)c2cc(S(=O)(=O)NC3CC3)ccc21,-0.58% (inactive)
14,CCOc1ccc(-n2c(O)c(/C=N/Nc3nnc(C)c(=O)[nH]3)c3ccccc3c2=O)cc1,-0.55% (inactive)
15,Oc1cccc(/C=N/Nc2ccc(Cl)nn2)c1O,2.12% (inactive)
16,Cc1c(CC(=O)N2CCN(C(=O)C3COc4ccccc4O3)CC2)c(=O)oc2c(O)c(O)ccc12 (stereo not drawn),0.56% (inactive)
17,O=C(CSC(=S)N1CCOCC1)c1cc(Br)cc(Br)c1O,-2.37% (inactive)
18,CNC(=O)c1c(NC(NC(=O)c2ccco2)C(=O)c2ccc(Cl)cc2)sc2c1CCCC2 (stereo not drawn),-3.32% (inactive)
19,N#CCC(=O)N/N=C/c1ccc(SCC(=O)Nc2ccccc2)o1,-1.02% (inactive)
20,CC(=O)c1ccc(NC(=O)CCc2nnc3ccc(NCc4ccco4)nn23)cc1,-4.62% (inactive)
21,c1ccc(-c2ccc3c(c2)NC(C2Nc4cc(-c5ccccc5)ccc4O2)O3)cc1 (stereo not drawn),0.56% (inactive)
22,CCN(CC)S(=O)(=O)c1cc([N+](=O)[O-])ccc1NNC(=O)Nc1ccccc1,5.14% (inactive)
23,COc1cc(Br)cc(/C=N/c2ncn[nH]2)c1O,-0.48% (inactive)

row,Structure (SMILES),inhibition
1,Oc1c(C(c2ccco2)N2CCC3(CC2)OCCO3)sc2ncnn12 (stereo not drawn),-2.01% (inactive)
2,Cc1onc(-c2ccccc2)c1C(=O)NNC(=S)NC(=O)c1ccc(F)cc1,3.64% (inactive)
3,O=C(CSc1ncn[nH]1)Nc1nc(-c2cccc([N+](=O)[O-])c2)cs1,1.01% (inactive)
4,COc1ccc(/C=N/Nc2nc3ccccc3o2)cc1OC,-3.54% (inactive)
5,Cc1cc([N+](=O)[O-])c(-c2ccc(/C=N/n3cnnc3)o2)cc1Cl,5.55% (inactive)
6,O=C(CSc1ncn[nH]1)Nc1nsc(-c2ccccc2)n1,1.95% (inactive)
7,NC(=O)c1c(Nc2nc3c(F)cccc3s2)sc2c1CCCC2,3.61% (inactive)
8,CCOC(=O)NNc1cc(C(F)(F)F)ccn1,4.25% (inactive)
9,Cc1cc(/C=N/Nc2ccc([N+](=O)[O-])cn2)c(C)n1-c1cccc(C(=O)O)c1,3.84% (inactive)
10,S=c1[nH]c(-c2cccs2)cn1-c1ccccc1,-4.9% (inactive)
11,Cc1nccn1CC(=O)N/N=C/c1ccc(O)c(O)c1,5.14% (inactive)
12,Oc1ccc(-c2csc(Nc3cccnc3)n2)cc1,6.56% (inactive)
13,O=C(NNC(=O)c1ccco1)Nc1ccccc1,2.81% (inactive)
14,CCOCCCNC(=O)c1ccc(CS(=O)(=O)c2cccc(C(F)(F)F)c2)o1,-1.17% (inactive)
15,ONC(=Nc1ccccc1)c1ccccc1Cl,1.1% (inactive)
16,CCN1/C(=C/C(=S)Nc2ccccc2)Sc2ccccc21,0.64% (inactive)
17,OCCN1CCN(C(=S)c2ccc(-c3ccccc3)cc2)CC1,-0.85% (inactive)
18,CCn1c(CNS(=O)(=O)c2ccc(Cl)cc2)n[nH]c1=S,1.4% (inactive)
19,CC1(C)CC(=O)C/C(=N\NC(=O)c2cccs2)C1,-0.13% (inactive)
20,Cc1ccnc(-n2sc3ccccc3c2=O)n1,-1.29% (inactive)
21,Cc1nnc(SCC(=O)Nn2cnnc2)s1,1.95% (inactive)
